Columns and labels:
[1] = molecular target: Peptidyl-prolyl cis-trans isomerase A (Homo sapiens, UniProt P62937); experiment: Binding affinity to human cyclophilin A by surface plasmon resonance method
Hepatitis C virus [2] = experiment: Antiviral activity against HCV subtype 1b in human Huh7.5 cells expressing subgenomic HCV replicons and coexpressing luciferase reporter gene; format: functional, cell-based, Hepacivirus hominis; conditions: genotype 1b, Huh-7
Summary of the method: (§1)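 Stable Huh7.5 lines carrying genotype 1a or 1b subgenomic replicons with luciferase reporter, made by RNA electroporation and G418 selection. Assay run in phenol red-free DMEM without G418, sixteen half-log compound dilutions, in triplicate. Luciferase signal read after 72 h relative to DMSO controls, giving EC50.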

[3] = molecular target: T1, Solute carrier organic anion transporter family member 1B1 (Homo sapiens, UniProt Q9Y6L6); experiment: Inhibition of OATP1B1 (unknown origin) expressed in CHO cells using 8-fluorescein-cAMP substrate by fluorescent photometry; format: ADME, cell-based
T1 sequence (Q9Y6L6 whole entry): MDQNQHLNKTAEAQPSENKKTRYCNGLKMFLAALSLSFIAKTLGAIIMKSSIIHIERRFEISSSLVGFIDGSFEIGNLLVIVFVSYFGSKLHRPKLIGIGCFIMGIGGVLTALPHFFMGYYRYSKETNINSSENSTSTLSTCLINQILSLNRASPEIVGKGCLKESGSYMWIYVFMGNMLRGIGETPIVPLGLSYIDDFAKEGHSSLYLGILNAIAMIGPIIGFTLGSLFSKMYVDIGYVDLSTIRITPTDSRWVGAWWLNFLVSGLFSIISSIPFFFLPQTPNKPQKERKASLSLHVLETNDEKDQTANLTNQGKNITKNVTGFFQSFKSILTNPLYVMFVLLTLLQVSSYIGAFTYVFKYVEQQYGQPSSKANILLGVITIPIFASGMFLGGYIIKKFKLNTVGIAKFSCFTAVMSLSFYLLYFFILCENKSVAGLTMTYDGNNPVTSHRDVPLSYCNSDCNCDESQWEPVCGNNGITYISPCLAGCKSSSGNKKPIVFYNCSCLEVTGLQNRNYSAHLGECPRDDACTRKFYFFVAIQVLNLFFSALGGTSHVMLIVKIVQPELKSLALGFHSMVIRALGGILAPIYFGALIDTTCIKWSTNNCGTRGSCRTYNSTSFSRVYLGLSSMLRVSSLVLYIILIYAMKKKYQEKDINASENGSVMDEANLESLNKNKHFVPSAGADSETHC
Summary of the method: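 CHO-OATP1B1 cells and vector control cells cultured 2 days, then washed and equilibrated 15 min in HBSS + 10 mM HEPES. Exposed 10 min to 2.5 μM 8-fluorescein-cAMP with inhibitor at 0−30 μM (up to 1% DMSO). Cells washed and lysed, uptake measured by fluorescence, and IC50 taken from the concentration-response curve.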

Cytochrome P450 3A4 = Cytochrome P450 3A4 (Homo sapiens, UniProt P08684); experiment: Time dependent inhibition of CYP3A4 (unknown origin); format: ADME; conditions: TDE = time-dependent effect
Chain of Cytochrome P450 3A4 (P08684 whole entry): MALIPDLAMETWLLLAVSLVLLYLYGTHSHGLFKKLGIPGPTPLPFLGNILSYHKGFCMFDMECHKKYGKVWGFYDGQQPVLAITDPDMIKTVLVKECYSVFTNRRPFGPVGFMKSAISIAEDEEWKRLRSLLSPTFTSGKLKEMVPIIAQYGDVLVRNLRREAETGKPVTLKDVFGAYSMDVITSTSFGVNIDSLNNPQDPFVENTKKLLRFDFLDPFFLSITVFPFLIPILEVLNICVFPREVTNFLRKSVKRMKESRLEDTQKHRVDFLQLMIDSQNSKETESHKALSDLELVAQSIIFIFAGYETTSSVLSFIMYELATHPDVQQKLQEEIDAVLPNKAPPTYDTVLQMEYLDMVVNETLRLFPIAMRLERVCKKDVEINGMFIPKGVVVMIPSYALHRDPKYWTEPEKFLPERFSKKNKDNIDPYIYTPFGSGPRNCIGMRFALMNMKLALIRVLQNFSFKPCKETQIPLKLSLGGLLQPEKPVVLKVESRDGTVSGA

[4] = molecular target: Peptidyl-prolyl cis-trans isomerase B (Homo sapiens, UniProt P23284); experiment: Binding affinity to human cyclophilin B by surface plasmon resonance method
Chain of Peptidyl-prolyl cis-trans isomerase B (P23284 whole entry): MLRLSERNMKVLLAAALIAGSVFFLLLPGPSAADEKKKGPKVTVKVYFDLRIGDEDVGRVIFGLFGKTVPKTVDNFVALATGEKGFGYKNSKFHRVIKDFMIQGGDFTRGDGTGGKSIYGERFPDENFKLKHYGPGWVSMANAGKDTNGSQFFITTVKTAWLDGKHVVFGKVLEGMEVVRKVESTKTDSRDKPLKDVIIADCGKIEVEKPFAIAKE
Summary of the method: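 Biotinylated cyclophilin proteins examined by single-cycle kinetics SPR. Running buffer 10 mM HEPES pH 7.4, 150 mM NaCl, 0.05% P20, 3% DMSO, with inhibitor. Each concentration injected for 1 min at 50 μL/min, then 10 min dissociation. kon, koff and KD obtained from a 1:1 binding fit.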

[5] = molecular target: Peptidyl-prolyl cis-trans isomerase F, mitochondrial (Homo sapiens, UniProt P30405); experiment: Binding affinity to human cyclophilin F by surface plasmon resonance method
Chain of Peptidyl-prolyl cis-trans isomerase F, mitochondrial (P30405 whole entry): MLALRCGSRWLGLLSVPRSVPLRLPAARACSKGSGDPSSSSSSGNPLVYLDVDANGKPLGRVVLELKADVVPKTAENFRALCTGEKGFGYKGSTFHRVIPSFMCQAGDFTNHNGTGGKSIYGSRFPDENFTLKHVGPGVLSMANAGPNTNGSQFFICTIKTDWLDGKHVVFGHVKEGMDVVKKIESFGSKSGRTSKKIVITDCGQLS
Summary of the method: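 Surface plasmon resonance with biotinylated cyclophilin protein, single-cycle kinetics. Running buffer 10 mM HEPES pH 7.4, 150 mM NaCl, 0.05% P20, 3% DMSO, with inhibitor present. Compound injected at several concentrations, 1 min contact each at 50 μL/min, then 10 min final dissociation. kon, koff and KD obtained from a 1:1 binding model fit.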

Hepatitis C virus [6] = experiment: Antiviral activity against HCV subtype 1a in human Huh7.5 cells expressing subgenomic HCV replicons and coexpressing luciferase reporter gene; format: functional, cell-based, Hepacivirus hominis; conditions: Huh-7; summary of the method: as §1
Hepatitis C virus [7] = experiment: Antiviral activity against HCV subtype 1b in human Huh7.5 cells expressing subgenomic HCV replicons and coexpressing luciferase reporter gene in presence of 40% human serum; format: functional, cell-based, Hepacivirus hominis; conditions: genotype 1b, Huh-7
Summary of the method: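 Genotype 1b luciferase replicon in Huh7.5 cells with 40% human serum added to the assay medium, in phenol red-free DMEM without G418. Sixteen half-log dilutions in triplicate. Luciferase read after 72 h relative to DMSO-treated cells, giving EC50.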

PBMC = experiment: Cytotoxicity against PHA-stimulated human PBMC by 5-bromo-2'-deoxyuridine incorporation assay; format: cell-based
Summary of the method: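 Fresh PBMCs from two human donors in X-VIVO 15 medium, stimulated with PHA. Seven concentrations taken from a half-log series. Incubated 60 h at 37 °C, 5% CO2, with BrdU added for the final 12 h. Incorporation read by anti-BrdU ELISA at 450 nm. Percent inhibition against PHA-stimulated untreated cells after background subtraction, four-parameter fit giving IC50.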

[8] = Cytotoxicity against human MT4 cells by CDCF probe based assay; format: cell-based

Chain of Peptidyl-prolyl cis-trans isomerase A (P62937 whole entry): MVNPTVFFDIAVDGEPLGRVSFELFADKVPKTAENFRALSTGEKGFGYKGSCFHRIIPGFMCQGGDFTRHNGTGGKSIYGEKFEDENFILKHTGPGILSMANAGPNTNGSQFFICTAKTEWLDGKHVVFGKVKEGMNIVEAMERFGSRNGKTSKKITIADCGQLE

Row | Kd [1] [nM] | EC50 (Hepatitis C virus [2]) [nM] | IC50 [3] [nM] | inhibition (INH) (Cytochrome P450 3A4) | Compound | Kd [4] [nM] | Kd [5] [nM] | EC50 (Hepatitis C virus [6]) [nM] | EC50 (Hepatitis C virus [7]) [nM] | IC50 (PBMC) [nM] | CC50 [8] [nM]
1 | 1.3 | 28 | 1000 | – | C/C=C/C[C@@H](C)[C@@H](O)[C@H]1C(=O)N[C@@H](CC)C(=O)N(C)[C@H](C)C(=O)N(C)[C@@H]([C@H](C)CC#N)C(=O)N[C@@H](C(C)C)C(=O)N(C)[C@@H](CC(C)C)C(=O)N[C@@H](C)C(=O)N[C@H](C)C(=O)N(C)[C@@H](CC(C)C)C(=O)N(C)[C@@H](CC(C)C)C(=O)N(C)[C@@H](C(C)C)C(=O)N1C | – | – | – | – | – | –
2 | 1.7 | 36 | 2800 | – | C/C=C/C[C@@H](C)[C@@H](O)[C@H]1C(=O)N[C@@H](CC)C(=O)N(C)[C@H](C)C(=O)N(C)[C@@H]([C@H](C)COC)C(=O)N[C@@H](C(C)C)C(=O)N(C)[C@@H](CC(C)C)C(=O)N[C@@H](C)C(=O)N[C@H](C)C(=O)N(C)[C@@H](CC(C)C)C(=O)N(C)[C@@H](CC(C)C)C(=O)N(C)[C@@H](C(C)C)C(=O)N1C | – | – | – | – | – | –
3 | 3.1 | 33 | 4300 | – | C/C=C/C[C@@H](C)[C@@H](O)[C@H]1C(=O)N[C@@H](CC)C(=O)N(C)[C@H](C)C(=O)N(C)[C@@H]([C@H](C)CN2CCOCC2)C(=O)N[C@@H](C(C)C)C(=O)N(C)[C@@H](CC(C)C)C(=O)N[C@@H](C)C(=O)N[C@H](C)C(=O)N(C)[C@@H](CC(C)C)C(=O)N(C)[C@@H](CC(C)C)C(=O)N(C)[C@@H](C(C)C)C(=O)N1C | – | – | – | – | – | –
4 | 1.9 | 37 | 1800 | – | C/C=C/C[C@@H](C)[C@@H](O)[C@H]1C(=O)N[C@@H](CC)C(=O)N(C)[C@H](C)C(=O)N(C)[C@@H]([C@H](C)CN2CCCOCC2)C(=O)N[C@@H](C(C)C)C(=O)N(C)[C@@H](CC(C)C)C(=O)N[C@@H](C)C(=O)N[C@H](C)C(=O)N(C)[C@@H](CC(C)C)C(=O)N(C)[C@@H](CC(C)C)C(=O)N(C)[C@@H](C(C)C)C(=O)N1C | – | – | – | – | – | –
5 | 4 | 44 | – | – | C/C=C/C[C@@H](C)[C@@H](O)[C@H]1C(=O)N[C@@H](CC)C(=O)N(C)[C@H](C)C(=O)N(C)[C@@H]([C@H](C)CN2CCC(F)(F)C2)C(=O)N[C@@H](C(C)C)C(=O)N(C)[C@@H](CC(C)C)C(=O)N[C@@H](C)C(=O)N[C@H](C)C(=O)N(C)[C@@H](CC(C)C)C(=O)N(C)[C@@H](CC(C)C)C(=O)N(C)[C@@H](C(C)C)C(=O)N1C | – | – | – | – | – | –
6 | 2.5 | 42 | 1800 | – | C/C=C/C[C@@H](C)[C@@H](O)[C@H]1C(=O)N[C@@H](CC)C(=O)N(C)[C@H](C)C(=O)N(C)[C@@H]([C@H](C)CN2CC3CCC(C2)O3)C(=O)N[C@@H](C(C)C)C(=O)N(C)[C@@H](CC(C)C)C(=O)N[C@@H](C)C(=O)N[C@H](C)C(=O)N(C)[C@@H](CC(C)C)C(=O)N(C)[C@@H](CC(C)C)C(=O)N(C)[C@@H](C(C)C)C(=O)N1C | – | – | – | – | – | –
7 | 1.4 | 29 | – | – | C/C=C/C[C@@H](C)[C@@H](O)[C@H]1C(=O)N[C@@H](CC)C(=O)N(C)[C@H](C)C(=O)N(C)[C@@H]([C@H](C)CN2CCC(C#N)CC2)C(=O)N[C@@H](C(C)C)C(=O)N(C)[C@@H](CC(C)C)C(=O)N[C@@H](C)C(=O)N[C@H](C)C(=O)N(C)[C@@H](CC(C)C)C(=O)N(C)[C@@H](CC(C)C)C(=O)N(C)[C@@H](C(C)C)C(=O)N1C | – | – | – | – | – | –
8 | 1.8 | 42 | 2000 | – | C/C=C/C[C@@H](C)[C@@H](O)[C@H]1C(=O)N[C@@H](CC)C(=O)N(C)[C@H](C)C(=O)N(C)[C@@H]([C@H](C)CN(C)CCOC)C(=O)N[C@@H](C(C)C)C(=O)N(C)[C@@H](CC(C)C)C(=O)N[C@@H](C)C(=O)N[C@H](C)C(=O)N(C)[C@@H](CC(C)C)C(=O)N(C)[C@@H](CC(C)C)C(=O)N(C)[C@@H](C(C)C)C(=O)N1C | – | – | – | – | – | –
9 | 1.1 | 29 | – | tde | C/C=C/C[C@@H](C)[C@@H](O)[C@H]1C(=O)N[C@@H](CC)C(=O)N(C)[C@H](C)C(=O)N(C)[C@@H]([C@H](C)CCN2CCOCC2)C(=O)N[C@@H](C(C)C)C(=O)N(C)[C@@H](CC(C)C)C(=O)N[C@@H](C)C(=O)N[C@H](C)C(=O)N(C)[C@@H](CC(C)C)C(=O)N(C)[C@@H](CC(C)C)C(=O)N(C)[C@@H](C(C)C)C(=O)N1C | – | – | – | – | – | –
10 | 1.1 | 36 | 6400 | – | C/C=C/C[C@@H](C)[C@@H](O)[C@H]1C(=O)N[C@@H](CC)C(=O)N(C)[C@H](C)C(=O)N(C)[C@@H]([C@H](C)COCCN2CCOCC2)C(=O)N[C@@H](C(C)C)C(=O)N(C)[C@@H](CC(C)C)C(=O)N[C@@H](C)C(=O)N[C@H](C)C(=O)N(C)[C@@H](CC(C)C)C(=O)N(C)[C@@H](CC(C)C)C(=O)N(C)[C@@H](C(C)C)C(=O)N1C | – | – | – | – | – | –
11 | – | 221 | – | – | C/C=C/C[C@@H](C)[C@@H](O)[C@H]1C(=O)N[C@@H](CC)C(=O)N(C)C(SCCN(C)C)C(=O)N(C)[C@@H](CC(C)(C)O)C(=O)N[C@@H](C(C)C)C(=O)N(C)[C@@H](CC(C)C)C(=O)N[C@@H](C)C(=O)N[C@H](C)C(=O)N(C)[C@@H](CC(C)C)C(=O)N(C)[C@@H](CC(C)C)C(=O)N(C)[C@@H](C(C)C)C(=O)N1C (single isomer, unassigned) [SCY 635] | 2.9 | 3.1 | 263 | 192 | 4700 | –

Row | Compound | Kd [1] [nM] | EC50 (Hepatitis C virus [2]) [nM] | IC50 [3] [nM] | inhibition (INH) (Cytochrome P450 3A4) | Kd [4] [nM] | Kd [5] [nM] | EC50 (Hepatitis C virus [6]) [nM] | EC50 (Hepatitis C virus [7]) [nM] | IC50 (PBMC) [nM] | CC50 [8] [nM]
12 | C/C=C/C[C@@H](C)[C@@H](O)[C@H]1C(=O)N[C@@H](CC)C(=O)N(C)CC(=O)N(C)[C@@H]([C@@H](C)CC)C(=O)N[C@@H](C(C)C)C(=O)N(C)[C@@H](CC(C)C)C(=O)N[C@@H](C)C(=O)N[C@H](C)C(=O)N(C)[C@@H](CC(C)C)C(=O)N(C)[C@@H](CC(C)C)C(=O)N(C)[C@@H](C(C)C)C(=O)N1C [NIM811] | 7.5 | 97 | – | – | 7.4 | 4.2 | 217 | 210 | 2400 | 13000

— ChEMBL document CHEMBL3351593, “Potent nonimmunosuppressive cyclophilin inhibitors with improved pharmaceutical properties and decreased transporter inhibition” (J Med Chem, 2014)
